≈ marks a conversion by molar mass, not a printed value.
Columns and labels:
Mycobacterium kansasii [1] = experiment: Antimycobacterial activity against Mycobacterium kansasii isolate 235/80 after 14 days by micromethod; assay type: functional; details: isolate 235/80, 336 h
Outline: (§1)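 MIC in Šula's semisynthetic medium at 37 °C, read after 7, 14 and 21 days. Inoculum is strain dilution 10^-4; 235/80 is a collection strain and 6509/96 a clinical isolate. Compounds are added as DMSO solutions at 500, 250, 125, 62.5, 32, 16, 8, 4, 2, 1 and 0.5 µM. INH (in sterile water) and PAS are the reference drugs.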

Mycobacterium kansasii [2] = experiment: Antimycobacterial activity against Mycobacterium kansasii isolate 235/80 after 7 days by micromethod; assay type: functional; details: isolate 235/80, 168 h; outline: as §1
Mycobacterium avium [3] = experiment: Antimycobacterial activity against Mycobacterium avium My 330/80 after 14 days by micromethod; assay type: functional; details: My 330/80, 336 h
Outline: (§2)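 M. avium My 330/80 (collection strain) inoculated at 10^-5 dilution into Šula's semisynthetic medium. Compounds added from DMSO solutions at 500, 250, 125, 62.5, 32, 16, 8, 4, 2, 1 and 0.5 µM. MIC determined by micromethod at 37 °C, read after 14 and 21 days.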

Mycobacterium kansasii [4] = experiment: Antimycobacterial activity against Mycobacterium kansasii isolate 6509/96 after 7 days by micromethod; assay type: functional; details: isolate 6509/96, 168 h; outline: as §1
Mycobacterium avium [5] = experiment: Antimycobacterial activity against Mycobacterium avium My 330/80 after 21 days by micromethod; assay type: functional; details: My 330/80, 504 h; outline: as §2
[6] = test system: Mycobacterium tuberculosis; experiment: Antimycobacterial activity against Mycobacterium tuberculosis H37Rv My 331/88 after 21 days by micromethod; assay type: functional; details: H37Rv My 331/88, 504 h
Outline: (§3)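 MIC micromethod in Šula's semisynthetic medium at 37 °C, read after 14 and 21 days. Compounds added as DMSO solutions at 500 down to 0.5 µM (twofold-type series: 500, 250, 125, 62.5, 32, 16, 8, 4, 2, 1, 0.5 µM). Isoniazid standard given in sterile water.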

[7] = Cytotoxicity against human HepG2 cells assessed as reduction in cell viability after 24 hrs by MTS assay; assay type: toxicity, cell-based
Outline: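 HepG2 cells (passages 33-37) are grown in MEM with 10% FBS, L-glutamine and non-essential amino acids. They are seeded at 1 × 10^4 cells/well and treated next day with 0.1-100 µM in triplicate for 24 h at 37 °C, 5% CO2. MTS reagent is added for 2 h and A490 read.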

Mycobacterium kansasii [8] = experiment: Antimycobacterial activity against Mycobacterium kansasii isolate 6509/96 after 21 days by micromethod; assay type: functional; details: isolate 6509/96, 504 h; outline: as §1
Mycobacterium kansasii [9] = experiment: Antimycobacterial activity against Mycobacterium kansasii isolate 6509/96 after 14 days by micromethod; assay type: functional; details: isolate 6509/96, 336 h; outline: as §1
[10] = Selectivity index, ratio of IC50 for human HepG2 cells to MIC for Mycobacterium tuberculosis H37Rv after 21 days; assay type: toxicity, cell-based; details: HepG2 cells versus Mycobacterium tuberculosis H37Rv, read-out: Selectivity Index
Outline: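 HepG2 cells (passages 33-37) seeded at 1 × 10^4 per well and treated next day with 0.1–100 µM in triplicate. After 24 h at 37 °C, 5% CO2, MTS reagent added for 2 h and absorbance read at 490 nm. IC50 taken from viability relative to untreated control, then divided by the 21-day H37Rv MIC.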

Mycobacterium kansasii [11] = experiment: Antimycobacterial activity against Mycobacterium kansasii isolate 235/80 after 21 days by micromethod; assay type: functional; details: isolate 235/80, 504 h; outline: as §1
[12] = test system: Mycobacterium tuberculosis; experiment: Antimycobacterial activity against Mycobacterium tuberculosis H37Rv My 331/88 after 14 days by micromethod; assay type: functional; details: H37Rv My 331/88, 336 h; outline: as §3

SMILES | MIC (Mycobacterium kansasii [1]) | MIC (Mycobacterium kansasii [2]) | MIC (Mycobacterium avium [3]) | MIC (Mycobacterium kansasii [4]) | MIC (Mycobacterium avium [5]) | MIC [6] | IC50 at 24 h [7] | MIC (Mycobacterium kansasii [8]) | MIC (Mycobacterium kansasii [9]) | selectivity ratio at 504 h [10] | MIC (Mycobacterium kansasii [11]) | MIC [12]
O=C(Nc1ccc(Cl)c(Cl)c1)c1ccc(Cl)cc1O | 8 µM (≈ 2.53 µg/mL) | 4 µM (≈ 1.27 µg/mL) | 16 µM (≈ 5.07 µg/mL) | 4 µM (≈ 1.27 µg/mL) | 16 µM (≈ 5.07 µg/mL) | 4 µM (≈ 1.27 µg/mL) | 2.23 µM | 8 µM (≈ 2.53 µg/mL) | 4 µM (≈ 1.27 µg/mL) | 0.56 | 8 µM (≈ 2.53 µg/mL) | 4 µM (≈ 1.27 µg/mL)
O=C(Nc1ccc(Br)cc1)c1ccc(Cl)cc1O | 4 µM (≈ 1.31 µg/mL) | 4 µM (≈ 1.31 µg/mL) | 16 µM (≈ 5.23 µg/mL) | 4 µM (≈ 1.31 µg/mL) | 16 µM (≈ 5.23 µg/mL) | 4 µM (≈ 1.31 µg/mL) | 3.24 µM | 8 µM (≈ 2.61 µg/mL) | 8 µM (≈ 2.61 µg/mL) | 0.81 | 4 µM (≈ 1.31 µg/mL) | 4 µM (≈ 1.31 µg/mL)
O=C(Nc1ccc(C(F)(F)F)cc1)c1ccc(Cl)cc1O | 4 µM (≈ 1.26 µg/mL) | 2 µM (≈ 0.631 µg/mL) | 8 µM (≈ 2.53 µg/mL) | 2 µM (≈ 0.631 µg/mL) | 8 µM (≈ 2.53 µg/mL) | 4 µM (≈ 1.26 µg/mL) | 2.64 µM | 4 µM (≈ 1.26 µg/mL) | 2 µM (≈ 0.631 µg/mL) | 0.66 | 4 µM (≈ 1.26 µg/mL) | 4 µM (≈ 1.26 µg/mL)
O=C(Nc1ccc(Br)cc1)c1cc(Cl)ccc1O | 4 µM (≈ 1.31 µg/mL) | 4 µM (≈ 1.31 µg/mL) | 8 µM (≈ 2.61 µg/mL) | 4 µM (≈ 1.31 µg/mL) | 8 µM (≈ 2.61 µg/mL) | 16 µM (≈ 5.23 µg/mL) | 3.14 µM | 8 µM (≈ 2.61 µg/mL) | 8 µM (≈ 2.61 µg/mL) | 0.2 | 4 µM (≈ 1.31 µg/mL) | 8 µM (≈ 2.61 µg/mL)
O=C(Nc1ccc(C(F)(F)F)cc1)c1cc(Cl)ccc1O | 1 µM (≈ 0.316 µg/mL) | 1 µM (≈ 0.316 µg/mL) | 8 µM (≈ 2.53 µg/mL) | 2 µM (≈ 0.631 µg/mL) | 8 µM (≈ 2.53 µg/mL) | 2 µM (≈ 0.631 µg/mL) | – | 2 µM (≈ 0.631 µg/mL) | 2 µM (≈ 0.631 µg/mL) | – | 1 µM (≈ 0.316 µg/mL) | 2 µM (≈ 0.631 µg/mL)
O=C(Nc1cc(C(F)(F)F)cc(C(F)(F)F)c1)c1cc(Br)ccc1O | 8 µM (≈ 3.43 µg/mL) | 4 µM (≈ 1.71 µg/mL) | 16 µM (≈ 6.85 µg/mL) | 4 µM (≈ 1.71 µg/mL) | 16 µM (≈ 6.85 µg/mL) | 2 µM (≈ 0.856 µg/mL) | 7.8 µM | 8 µM (≈ 3.43 µg/mL) | 8 µM (≈ 3.43 µg/mL) | 3.4 | 8 µM (≈ 3.43 µg/mL) | 2 µM (≈ 0.856 µg/mL)
O=C(Nc1cc(C(F)(F)F)cc(C(F)(F)F)c1)c1ccc(Cl)cc1O | 8 µM (≈ 3.07 µg/mL) | 8 µM (≈ 3.07 µg/mL) | 16 µM (≈ 6.14 µg/mL) | 8 µM (≈ 3.07 µg/mL) | 16 µM (≈ 6.14 µg/mL) | 4 µM (≈ 1.53 µg/mL) | 9.55 µM | 8 µM (≈ 3.07 µg/mL) | 8 µM (≈ 3.07 µg/mL) | 2.39 | 16 µM (≈ 6.14 µg/mL) | 4 µM (≈ 1.53 µg/mL)
O=C(Nc1ccc(C(F)(F)F)cc1)c1cc(Br)ccc1O | 2 µM (≈ 0.72 µg/mL) | 2 µM (≈ 0.72 µg/mL) | 1 µM (≈ 0.36 µg/mL) | 2 µM (≈ 0.72 µg/mL) | 1 µM (≈ 0.36 µg/mL) | 1 µM (≈ 0.36 µg/mL) | 1.81 µM | 4 µM (≈ 1.44 µg/mL) | 4 µM (≈ 1.44 µg/mL) | 1.81 | 4 µM (≈ 1.44 µg/mL) | 1 µM (≈ 0.36 µg/mL)
O=C(Nc1ccc(Cl)c(Cl)c1)c1cc(Br)ccc1O | 8 µM (≈ 2.89 µg/mL) | 8 µM (≈ 2.89 µg/mL) | 8 µM (≈ 2.89 µg/mL) | 2 µM (≈ 0.722 µg/mL) | 8 µM (≈ 2.89 µg/mL) | 4 µM (≈ 1.44 µg/mL) | 31.5 µM | 4 µM (≈ 1.44 µg/mL) | 2 µM (≈ 0.722 µg/mL) | 7.87 | 8 µM (≈ 2.89 µg/mL) | 4 µM (≈ 1.44 µg/mL)
O=C(Nc1ccc(C(F)(F)F)cc1)c1ccc(Br)cc1O | 2 µM (≈ 0.72 µg/mL) | 2 µM (≈ 0.72 µg/mL) | 8 µM (≈ 2.88 µg/mL) | 2 µM (≈ 0.72 µg/mL) | 8 µM (≈ 2.88 µg/mL) | 2 µM (≈ 0.72 µg/mL) | 15 µM | 4 µM (≈ 1.44 µg/mL) | 4 µM (≈ 1.44 µg/mL) | 7.52 | 4 µM (≈ 1.44 µg/mL) | 1 µM (≈ 0.36 µg/mL)
O=C(Nc1ccc(Br)cc1)c1ccc(Br)cc1O | 8 µM (≈ 2.97 µg/mL) | 4 µM (≈ 1.48 µg/mL) | 16 µM (≈ 5.94 µg/mL) | 8 µM (≈ 2.97 µg/mL) | 16 µM (≈ 5.94 µg/mL) | 4 µM (≈ 1.48 µg/mL) | 7.59 µM | 8 µM (≈ 2.97 µg/mL) | 8 µM (≈ 2.97 µg/mL) | 1.9 | 8 µM (≈ 2.97 µg/mL) | 2 µM (≈ 0.742 µg/mL)
